The source of these data is ChEMBL document CHEMBL3046621, “Fungicidal sesquiterpene dialdehyde cinnamates from Pseudowintera axillaris” (2006).

Type in all cases: functional
Experiment [1] concerns Puccinia graminis f. tritici. Kind of experiment: Antifungal activity against Puccinia graminis f. tritici assessed as inhibition of wheat stem rust disease on wheat cultivar Yuma at 100 ppm measured 24 hr post fungal inoculation relative to untreated control. An outline of the steps:
(§1)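 Whole-plant protectant test: pure compounds in acetone, serially diluted in acetone to 6.25, 25 or 100 ppm and applied to plants.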

The test system of experiment [2] is Zymoseptoria tritici. Kind of experiment: Antifungal activity against Zymoseptoria tritici assessed as inhibition of wheat leaf spot disease on wheat cultivar Yuma at 25 ppm measured 24 hr post fungal inoculation relative to untreated control. An outline of the steps:
as §1

Experiment [3] has as its system Phytophthora infestans. Kind of experiment: Antifungal activity against Phytophthora infestans assessed as inhibition of late tomato blight disease on tomato cultivar Rutgers plants at 6.25 ppm measured 96 hr post fungal inoculation relative to untreated control. In a few lines:
as §1

The subject of experiment [4] is Phytophthora infestans. Kind of experiment: Antifungal activity against Phytophthora infestans assessed as inhibition of late tomato blight disease on tomato cultivar Rutgers plants at 100 ppm measured 24 hr post fungal inoculation relative to untreated control. In a few lines:
as §1

The test system of experiment [5] is Plasmopara viticola. As to the kind of experiment: Antifungal activity against Plasmopara viticola assessed as inhibition of grape downy mildew disease on vines cultivar Carignane plants at 100 ppm measured 24 hr post fungal inoculation relative to untreated control. In a few lines:
as §1

Experiment [6] relates to Phytophthora infestans. Kind of experiment: Antifungal activity against Phytophthora infestans assessed as inhibition of late tomato blight disease on tomato cultivar Rutgers plants at 6.25 ppm measured 24 hr post fungal inoculation relative to untreated control. In a few lines:
as §1

In experiment [7] the test system is Phytophthora infestans. Kind of experiment: Antifungal activity against Phytophthora infestans assessed as inhibition of late tomato blight disease on tomato cultivar Rutgers plants at 100 ppm measured 96 hr post fungal inoculation relative to untreated control. An outline of the steps: as §1
Experiment [8] concerns Zymoseptoria tritici. Kind of experiment: Antifungal activity against Zymoseptoria tritici assessed as inhibition of wheat leaf spot disease on wheat cultivar Yuma at 100 ppm measured 24 hr post fungal inoculation relative to untreated control. In a few lines: as §1
The subject of experiment [9] is Parastagonospora nodorum. Kind of experiment: Antifungal activity against Phaeosphaeria nodorum assessed as inhibition of glume blotch disease on wheat cultivar Yuma plants at 6.25 ppm measured 24 hr post fungal inoculation relative to untreated control. In a few lines: as §1
For experiment [10], the system named is Plasmopara viticola. As to the kind of experiment: Antifungal activity against Plasmopara viticola assessed as inhibition of grape downy mildew disease on vines cultivar Carignane plants at 100 ppm measured 96 hr post fungal inoculation relative to untreated control. An outline of the steps:
as §1

Experiment [11] deals with Puccinia graminis f. tritici. Kind of experiment: Antifungal activity against Puccinia graminis f. tritici assessed as inhibition of wheat stem rust disease on wheat cultivar Yuma at 6.25 ppm measured 24 hr post fungal inoculation relative to untreated control. An outline of the steps:
as §1

In experiment [12] the test system is Puccinia graminis f. tritici. Kind of experiment: Antifungal activity against Puccinia graminis f. tritici assessed as inhibition of wheat stem rust disease on wheat cultivar Yuma at 25 ppm measured 24 hr post fungal inoculation relative to untreated control. An outline of the steps:
as §1

In experiment [13] the test system is Puccinia graminis f. tritici. Kind of experiment: Antifungal activity against Puccinia graminis f. tritici assessed as inhibition of wheat stem rust disease on wheat cultivar Yuma at 25 ppm measured 96 hr post fungal inoculation relative to untreated control. In a few lines: as §1
Experiment [14] has as its system Parastagonospora nodorum. As to the kind of experiment: Antifungal activity against Phaeosphaeria nodorum assessed as inhibition of glume blotch disease on wheat cultivar Yuma plants at 100 ppm measured 24 hr post fungal inoculation relative to untreated control. In a few lines:
as §1

Experiment [15] has as its system Parastagonospora nodorum. As to the kind of experiment: Antifungal activity against Phaeosphaeria nodorum assessed as inhibition of glume blotch disease on wheat cultivar Yuma plants at 25 ppm measured 24 hr post fungal inoculation relative to untreated control. In a few lines:
as §1

For experiment [16], the system named is Plasmopara viticola. Kind of experiment: Antifungal activity against Plasmopara viticola assessed as inhibition of grape downy mildew disease on vines cultivar Carignane plants at 25 ppm measured 24 hr post fungal inoculation relative to untreated control. In a few lines:
as §1

Experiment [17] concerns Puccinia graminis f. tritici. As to the kind of experiment: Antifungal activity against Puccinia graminis f. tritici assessed as inhibition of wheat stem rust disease on wheat cultivar Yuma at 6.25 ppm measured 96 hr post fungal inoculation relative to untreated control. An outline of the steps:
as §1

For experiment [18], the system named is Phytophthora infestans. Kind of experiment: Antifungal activity against Phytophthora infestans assessed as inhibition of late tomato blight disease on tomato cultivar Rutgers plants at 25 ppm measured 96 hr post fungal inoculation relative to untreated control. An outline of the steps:
as §1

The test system of experiment [19] is Phytophthora infestans. Kind of experiment: Antifungal activity against Phytophthora infestans assessed as inhibition of late tomato blight disease on tomato cultivar Rutgers plants at 25 ppm measured 24 hr post fungal inoculation relative to untreated control. In a few lines: as §1
Experiment [20] has as its system Plasmopara viticola. As to the kind of experiment: Antifungal activity against Plasmopara viticola assessed as inhibition of grape downy mildew disease on vines cultivar Carignane plants at 6.25 ppm measured 24 hr post fungal inoculation relative to untreated control. In a few lines: as §1
For experiment [21], the system named is Puccinia graminis f. tritici. As to the kind of experiment: Antifungal activity against Puccinia graminis f. tritici assessed as inhibition of wheat stem rust disease on wheat cultivar Yuma at 100 ppm measured 96 hr post fungal inoculation relative to untreated control. In a few lines: as §1
Experiment [22] has as its system Plasmopara viticola. As to the kind of experiment: Antifungal activity against Plasmopara viticola assessed as inhibition of grape downy mildew disease on vines cultivar Carignane plants at 25 ppm measured 96 hr post fungal inoculation relative to untreated control. An outline of the steps:
as §1

Experiment [23] has as its system Plasmopara viticola. Kind of experiment: Antifungal activity against Plasmopara viticola assessed as inhibition of grape downy mildew disease on vines cultivar Carignane plants at 6.25 ppm measured 96 hr post fungal inoculation relative to untreated control. An outline of the steps: as §1
Experiment [24] concerns Zymoseptoria tritici. Kind of experiment: Antifungal activity against Zymoseptoria tritici assessed as inhibition of wheat leaf spot disease on wheat cultivar Yuma at 6.25 ppm measured 24 hr post fungal inoculation relative to untreated control. In a few lines:
as §1

In the case of `C=C1[C@@H](C)C[C@@H](OC(=O)/C=C/c2ccccc2)[C@]2(C)[C@@H]3C(=CC[C@@H]12)[C@@H](OC)O[C@H]3OC`, the inhibition at 100 ppm in [1] worked out at 71%; in [4], 99%; in [5], 74%; in experiment [7], 14%; in experiment [8], 0%; in [10], 57%. For the same molecule, the results for the inhibition at 100 ppm in experiment [14] and in experiment [21] were 20% and 19%, respectively. The inhibition at 25 ppm in experiment [2] amounted to 0%; in [12] it was 4%; in [13], 0%; in experiment [15], 0%; in experiment [16], 61%; in experiment [18], 6%. The inhibition at 25 ppm in experiment [19] worked out at 78%; in experiment [22], 23%. The inhibition at 6.25 ppm in [3] amounted to 0%; in [6] it was 47%; in experiment [9], 0%; in experiment [11], 4%; in [17] it was 0%; in [20] it was 7%. For the same molecule, the inhibition at 6.25 ppm in experiment [23] and in experiment [24] was 0% in each case.

As to `C=C1[C@@H](C)C[C@@H](OC)[C@]2(C)[C@@H](C=O)C(C=O)=CC[C@@H]12`, the inhibition at 100 ppm in experiment [1] turned out to be 21%; in experiment [4] it was 98%; in experiment [5], 70%; in [8] it was 0%; in [14], 20%. The inhibition at 25 ppm was determined as 0% in experiment [2]; 0% in experiment [12]; 20% in experiment [15]; 33% in experiment [16]; 67% in experiment [19]. For the same molecule, the inhibition at 6.25 ppm was determined as 3% in [6]; 20% in [9]; 0% in experiment [11]; 9% in [20]; 0% in experiment [24].

`C=C1[C@@H]2C(=O)C=C3[C@@H](OC)O[C@@H](OC)[C@@H]3[C@@]2(C)[C@H](OC(=O)/C=C/c2ccccc2)C[C@@H]1C`: the inhibition at 100 ppm in experiment [1], in experiment [4], in [5], in experiment [8] and in experiment [14] was 0% in each case.

As to `C=C1[C@@H](C)C[C@@H](OC(=O)/C=C/c2ccccc2)[C@@]2(C)[C@H]1CC=C(CO)[C@@H]2CO`, the inhibition at 100 ppm in experiment [1] was determined as 0%; in [4] it was 58%; in experiment [5], 70%; in experiment [8], 0%; in experiment [14] it was 0%. Further, the inhibition at 25 ppm in experiment [2] was found to be 0%; in experiment [12] it was 0%; in [15] it was 0%; in [16], 22%; in experiment [19] it was 8%. For the same molecule, the inhibition at 6.25 ppm in experiment [6] was -6%; in [9] it was 0%; in experiment [11], 0%; in [20], 4%; in experiment [24], 0%.

For the molecule `C=C1[C@@H]2[C@@H](O)C=C(C=O)[C@H](C=O)[C@@]2(C)[C@H](OC(=O)/C=C/c2ccccc2)C[C@@H]1C`, the inhibition at 100 ppm in [1] amounted to 85%; in [4], 100%; in [5] it was 89%; in experiment [8], 0%; in [14] it was 96%. For the same molecule, the inhibition at 25 ppm in experiment [2] worked out at 0%; in experiment [12], 15%; in experiment [15], 73%; in experiment [16], 19%; in [19], 91%. The inhibition at 6.25 ppm in experiment [6] came out at 74%; in [9], 33%; in [11], 4%; in experiment [20] it was 2%; in experiment [24], 0%.

Take `C=C1[C@@H]2[C@@H](O)C=C3[C@@H](OC)O[C@@H](OC)[C@@H]3[C@@]2(C)[C@H](OC(=O)CCc2ccccc2)C[C@@H]1C`: the inhibition at 100 ppm in experiment [1] was determined as 9%; in experiment [4] it was 0%; in experiment [5] it was 0%; in experiment [8], 90%; in [14], 0%. Besides, the inhibition at 25 ppm turned out to be 17% in [2]; 9% in experiment [12]; 0% in [15]; 0% in experiment [16]; 0% in experiment [19]. Besides, the inhibition at 6.25 ppm is 0% in [6]; 0% in experiment [9]; 42% in [11]; 0% in experiment [20]; 0% in experiment [24].

Take `C=C1[C@@H](C)C[C@@H](O)[C@]2(C)[C@@H](C=O)C(C=O)=CC[C@@H]12`: the inhibition at 100 ppm in [1] turned out to be 0%; in experiment [4], 28%; in experiment [5] it was 24%; in experiment [8], 0%; in experiment [14], 60%. Also, the inhibition at 25 ppm in [2] is 0%; in experiment [12], 0%; in [15] it was 0%; in experiment [16], 4%; in [19], 36%. For the same molecule, the inhibition at 6.25 ppm in [6] was 19%; in experiment [9] it was 0%; in experiment [11] it was 0%; in [20], 7%; in [24], 0%.

Consider `C=C1[C@@H]2[C@@H](OC)C=C3[C@@H](OC)O[C@@H](OC)[C@@H]3[C@@]2(C)[C@H](O)C[C@@H]1C`, for which the inhibition at 100 ppm in experiment [1], in experiment [4], in [5], in experiment [8] and in [14] was 0% each time.

With `C=C1[C@@H]2[C@@H](O)C=C3[C@@H](OC)O[C@@H](OC)[C@@H]3[C@@]2(C)[C@H](OC(=O)/C=C/c2ccccc2)C[C@@H]1C`, the inhibition at 100 ppm in experiment [1] stood at 7%; in [4], 0%; in experiment [5], 0%; in experiment [8] it was 78%; in experiment [14], 0%. The inhibition at 25 ppm in experiment [2] was found to be 33%; in experiment [12] it was 4%; in experiment [15], 0%; in experiment [16], 0%; in [19], 0%. Also, the inhibition at 6.25 ppm stood at 0% in experiment [6]; 0% in experiment [9]; 0% in experiment [11]; 0% in experiment [20]; 43% in experiment [24].

`C=C1[C@@H]2[C@@H](O)C=C3[C@@H](OC)O[C@@H](OC)[C@@H]3[C@@]2(C)[C@H](O)C[C@@H]1C`: the inhibition at 100 ppm was 0% in [1]; 0% in experiment [4]; 0% in experiment [5]; 11% in [8]; 0% in experiment [14].

As usually defined, the inhibition is the relative decrease from the control value, in per cent.
